The list is not random: actives were taken first. Their share in the collection is about 3.5%.
MrgX1 antagonist – human MrgX1 receptor antagonism, primary screen. MRGX1-HEK293 calcium flux, Fluo-4, BAM8-22 antagonism; active compounds read low. B-score at 10 µM. actives 1.3% (n = 310,000);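 active = calcium-response B-score plate-corrected more than 3 library SD below zero, starting fluorescence within 5 deviations, no agonist response on first addition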;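 note: peak minus trough fluorescence over baseline after final BAM8-22 challenge near maximal dose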
MrgX1 PAM – human MrgX1 positive allosteric modulation, primary screen | Q96LB2 | MrgX1-HEK293, Fluo-4 calcium flux, FDSS; active compounds read high | B-score at 10 µM | actives 0.63% (n = 310,000);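 active = plate-corrected calcium response at least 3 library SD above typical, normal starting fluorescence, not activating the receptor alone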;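 note: compound read alongside a low EC10 to EC30 dose of BAM8-22 agonist; peak minus trough fluorescence over baseline measured at the second addition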
RGS4 pot – potentiators or activators of RGS4 | AID 463111 | actives 0.92% (n = 310,000) | HEK293 M3R/inducible RGS4, carbachol calcium flux Fluo4; active compounds read low | B-score at 10 µM;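 active = B-score of the integrated calcium signal more than 4 SD below the library mean, with starting fluorescence not abnormally high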;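 note: negative B-score means reduced calcium response which marks RGS4 activation or potentiation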
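test system = M3R-expressing HEK293 line, RGS4 induced by doxycycline | probe or stimulus = carbachol at ECmax as muscarinic agonist stimulus | timing = dye loading 30 min 37 °C, buffer rest 30 min RT | signal = calcium dye Fluo4 fluorescence | evaluation = B score from integrated fluorescence ratio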
RGS4 block – human RGS4 inhibition; P49798; HEK293 M3R/RGS4 inducible, Fluo-4 calcium flux; active compounds read high; triggered by carbachol at its EC20; B-score at 10 µM; actives 0.45% (n = 310,000); AID 463165;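 active = B-score, a plate-corrected calcium signal, over three deviations above library mean, with baseline fluorescence within five deviations of library mean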;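 note: RGS4 expression induced by doxycycline in cells with stable M3 receptor; B-score is computed from the integrated fluorescence ratio over baseline after carbachol; higher B-score means a larger calcium signal and so more RGS4 inhibition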
Target sequence (P49798 whole entry, looked up): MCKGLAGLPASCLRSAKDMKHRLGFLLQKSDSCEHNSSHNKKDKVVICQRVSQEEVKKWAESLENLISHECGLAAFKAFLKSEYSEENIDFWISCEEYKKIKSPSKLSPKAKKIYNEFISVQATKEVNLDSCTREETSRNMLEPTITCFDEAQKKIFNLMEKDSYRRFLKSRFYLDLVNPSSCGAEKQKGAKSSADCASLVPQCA
MrgX1 agonist – agonists of human MrgX1 receptor; actives 0.44% (n = 310,000); B-score at 10 µM; MrgX1-HEK293 cells, Fluo-4 calcium fluorescence, agonist mode; active compounds read high; Q96LB2;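 active = calcium response B-score plate-corrected fluorescence ratio at least 3 library SD, with starting fluorescence B-score inside 5 SD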
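Material: MrgX1-expressing HEK293 cells / Dosing: compound as first of three additions / Incubation: overnight seeding, then 1 h dark dye loading / Signal: Fluo-4 NW calcium fluorescence / Evaluation: B-scored fluorescence response ratio / Benchmarks: positive and negative control wells on each plate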
RGS4 activ val – RGS4 activation, validation assay; shares compounds with RGS4 pot; actives 89% (n = 1,100); inhibition, % at 10 µM; HEK293 M3R/RGS4 inducible, carbachol calcium flux Fluo4; AID 602282;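 active = inhibition above 3 SD of the buffer control wells, cut at about 41% in these data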;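 note: signal is the integrated peak-minus-minimum Fluo4 fluorescence over baseline ratio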
RGS4 act ctr – RGS4 activator counter-screen hit in non-induced cells; shares compounds with RGS4 pot; HEK293 M3R non-induced RGS4, Fluo4 calcium flux; after carbachol challenge at its EC90; inhibition, % at 10 µM; actives 82% (n = 1,100);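 active = inhibition exceeding 3 SD of buffer-only control wells, cut at about 26% in these data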;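 note: percent drop in integrated peak-minus-baseline over baseline Fluo4 ratio after carbachol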
Active calls of the source: *; i = inactive; . = no result shown.

SMILES | MrgX1 antagonist | MrgX1 PAM | RGS4 pot | RGS4 block | MrgX1 agonist | RGS4 activ val | RGS4 act ctr
O=C(NC1=NCCS1)c1cc(-c2ccc(F)cc2)nc2ccccc12 | i | i | i | i | i | . | .
CN(CC(=O)Nc1cccc(F)c1)C(=O)CNS(=O)(=O)c1ccc(N(C)C)c([N+](=O)[O-])c1 | i | i | i | i | i | . | .
Cc1[nH]c2ccccc2c1Cc1n[nH]c(=S)n1C | i | i | -8.19* | i | i | 0.0 | 0.0
CC(=O)c1ccc(N2CCN(C(=O)C(=O)c3cn(CC(=O)N4CCCCCC4)c4ccccc34)CC2)cc1 | i | i | i | i | i | . | .
NC(=O)NCCCC(NC(=O)c1ccc(C#CC2(O)CCCCC2)cc1)C(=O)O (configuration not stated) | i | i | i | i | i | . | .
Cc1c(C(=O)OC(C)CCN(C)C)oc2ccccc12 (configuration not stated) | i | i | -11.2* | i | i | 93.0* | 82.3*
CC(/C=N/n1c(-c2n[nH]c3c2CCC3)n[nH]c1=S)=C\c1ccco1 | i | i | -9.02* | i | i | 93.0* | 89.8*
COc1cc(C(=O)Nc2ccc3c(c2)N(C(=O)CCN(C)C)c2ccccc2CC3)cc(OC)c1OC | i | i | -11.7* | i | i | 91.5* | 79.3*
Cc1[nH]nc2c1C1(C(=O)N(Cc3ccc(Cl)cc3)c3ccccc31)C(C#N)=C(N)O2 (configuration not stated) | i | i | i | i | i | . | .
COc1cc(-c2nc3cc(C)ccn3c2NC2CCCCC2)ccc1-c1ccc(C(C)=O)cc1 | i | i | i | i | i | . | .
CC(C)(C)c1cc(C(=O)NCc2cc(F)cc3c2OCOC3)n(Cc2ccccc2)n1 | i | i | -8.4* | i | i | 92.0* | 56.3*
COc1ccc(/C=N/NC(=O)c2ccccc2OCc2ccccc2)c(OC)c1 | i | i | -11.2* | i | i | 94.0* | 75.8*
COc1ccc(N(CC(=O)NCCSc2ccc(C)cc2)S(=O)(=O)c2ccccc2)c(OC)c1 | i | i | -12.3* | i | i | 73.0* | 0.0
COc1ccc(C(=O)c2cnc3ccccc3c2-c2ccccc2)cc1 | i | i | -8.56* | i | i | 85.5* | 66.3*
CCOc1ccc(NC(=O)CSc2ncn[nH]2)cc1 | i | i | i | i | i | . | .
CC(=O)NCCc1nc2cc(NC(=O)c3ccccc3C)ccc2n1C | i | i | i | i | i | . | .
S=C(NCCN(C1CCCCC1)C1CCCC1)Nc1cccc(Cl)c1 | i | i | -7.92* | i | i | 62.0* | 83.8*
COc1ccc(N2CCN(C(=O)CCCn3nnnc3CN3CCOCC3)C(C)C2)cc1 (configuration not stated) | i | i | i | i | i | . | .
CN(CC(=O)Nc1cccc(F)c1)C(=O)c1cc(-c2cccs2)nn1-c1ccccc1 | i | i | -9.55* | i | i | 76.0* | 42.8*
O=C(Nc1ncc2c(n1)-c1ccccc1OC2)c1ccc(F)cc1 | i | i | i | i | i | . | .
CCOc1ccc2c(c1)sc(N)[n+]2Cc1cc(C)cc2cccnc12 | i | i | -10.8* | i | i | 89.5* | 45.8*
CN1CCN(c2ncccc2S(=O)(=O)N2CCCCC2)CC1 | i | i | -11.9* | i | i | 90.0* | 72.8*
COc1ccc(OC)c(NC(=O)NC2CCCCCCC2)c1 | i | i | i | i | i | . | .
CCc1cccc(C)c1NC(=S)NCCc1c(C)[nH]c2ccc(C)cc12 | i | i | i | i | i | . | .
Cn1c(/C=C/c2ccc(Cl)cc2Cl)c([N+](=O)[O-])c(=O)n(C)c1=O | i | i | i | i | i | . | .
Cn1c(N2CCCC2)nc2c1c(=O)[nH]c(=O)n2C | i | i | i | i | i | . | .

Source: PubChem BioAssay (Johns Hopkins Ion Channel Center)
